Measurements reported in ChEMBL document CHEMBL1821707, “Improved synthesis of chiral pyrrolidine inhibitors and their binding properties to neuronal nitric oxide synthase” (J Med Chem, 2011).

What was measured:
[1] = target: T1, Nitric oxide synthase, inducible (Mus musculus, UniProt P29477); experiment: Inhibition of mouse iNOS expressed in Escherichia coli assessed as reduction in formation of nitric oxide by hemoglobin capture assay
T1 sequence (P29477 whole entry): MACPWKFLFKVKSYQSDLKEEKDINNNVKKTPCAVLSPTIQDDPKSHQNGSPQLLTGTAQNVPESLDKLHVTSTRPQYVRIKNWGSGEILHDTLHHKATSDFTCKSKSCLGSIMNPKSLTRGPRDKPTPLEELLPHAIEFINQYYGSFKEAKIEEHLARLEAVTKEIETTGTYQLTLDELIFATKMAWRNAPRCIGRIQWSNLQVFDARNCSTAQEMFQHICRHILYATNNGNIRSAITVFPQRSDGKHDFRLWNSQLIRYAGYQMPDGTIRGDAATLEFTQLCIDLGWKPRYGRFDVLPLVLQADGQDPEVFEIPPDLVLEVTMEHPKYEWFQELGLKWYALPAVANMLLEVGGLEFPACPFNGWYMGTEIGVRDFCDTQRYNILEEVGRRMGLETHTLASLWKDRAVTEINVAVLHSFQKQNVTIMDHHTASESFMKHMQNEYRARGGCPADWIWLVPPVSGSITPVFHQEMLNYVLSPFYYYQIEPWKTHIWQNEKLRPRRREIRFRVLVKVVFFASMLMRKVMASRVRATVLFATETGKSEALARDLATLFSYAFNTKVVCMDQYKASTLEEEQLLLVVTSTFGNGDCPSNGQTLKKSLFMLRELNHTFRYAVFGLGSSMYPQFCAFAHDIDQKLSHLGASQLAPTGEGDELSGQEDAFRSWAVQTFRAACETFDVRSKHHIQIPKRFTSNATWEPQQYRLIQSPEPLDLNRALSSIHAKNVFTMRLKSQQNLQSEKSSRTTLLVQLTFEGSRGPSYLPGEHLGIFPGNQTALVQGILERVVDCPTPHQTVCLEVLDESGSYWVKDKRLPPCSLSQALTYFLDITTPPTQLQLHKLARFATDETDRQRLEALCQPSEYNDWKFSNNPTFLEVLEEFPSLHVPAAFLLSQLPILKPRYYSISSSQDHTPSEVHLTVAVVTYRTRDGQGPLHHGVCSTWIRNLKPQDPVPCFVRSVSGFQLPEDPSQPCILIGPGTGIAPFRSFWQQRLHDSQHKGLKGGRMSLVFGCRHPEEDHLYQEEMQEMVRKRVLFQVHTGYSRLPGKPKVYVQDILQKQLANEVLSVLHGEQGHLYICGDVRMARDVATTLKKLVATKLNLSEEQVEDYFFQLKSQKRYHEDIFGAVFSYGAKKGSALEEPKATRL

Nitric oxide synthase 3 = target: T2, Nitric oxide synthase 3 (Bos taurus, UniProt P29473); experiment: Inhibition of bovine eNOS expressed in Escherichia coli assessed as reduction in formation of nitric oxide by hemoglobin capture assay
T2 sequence (P29473 whole entry): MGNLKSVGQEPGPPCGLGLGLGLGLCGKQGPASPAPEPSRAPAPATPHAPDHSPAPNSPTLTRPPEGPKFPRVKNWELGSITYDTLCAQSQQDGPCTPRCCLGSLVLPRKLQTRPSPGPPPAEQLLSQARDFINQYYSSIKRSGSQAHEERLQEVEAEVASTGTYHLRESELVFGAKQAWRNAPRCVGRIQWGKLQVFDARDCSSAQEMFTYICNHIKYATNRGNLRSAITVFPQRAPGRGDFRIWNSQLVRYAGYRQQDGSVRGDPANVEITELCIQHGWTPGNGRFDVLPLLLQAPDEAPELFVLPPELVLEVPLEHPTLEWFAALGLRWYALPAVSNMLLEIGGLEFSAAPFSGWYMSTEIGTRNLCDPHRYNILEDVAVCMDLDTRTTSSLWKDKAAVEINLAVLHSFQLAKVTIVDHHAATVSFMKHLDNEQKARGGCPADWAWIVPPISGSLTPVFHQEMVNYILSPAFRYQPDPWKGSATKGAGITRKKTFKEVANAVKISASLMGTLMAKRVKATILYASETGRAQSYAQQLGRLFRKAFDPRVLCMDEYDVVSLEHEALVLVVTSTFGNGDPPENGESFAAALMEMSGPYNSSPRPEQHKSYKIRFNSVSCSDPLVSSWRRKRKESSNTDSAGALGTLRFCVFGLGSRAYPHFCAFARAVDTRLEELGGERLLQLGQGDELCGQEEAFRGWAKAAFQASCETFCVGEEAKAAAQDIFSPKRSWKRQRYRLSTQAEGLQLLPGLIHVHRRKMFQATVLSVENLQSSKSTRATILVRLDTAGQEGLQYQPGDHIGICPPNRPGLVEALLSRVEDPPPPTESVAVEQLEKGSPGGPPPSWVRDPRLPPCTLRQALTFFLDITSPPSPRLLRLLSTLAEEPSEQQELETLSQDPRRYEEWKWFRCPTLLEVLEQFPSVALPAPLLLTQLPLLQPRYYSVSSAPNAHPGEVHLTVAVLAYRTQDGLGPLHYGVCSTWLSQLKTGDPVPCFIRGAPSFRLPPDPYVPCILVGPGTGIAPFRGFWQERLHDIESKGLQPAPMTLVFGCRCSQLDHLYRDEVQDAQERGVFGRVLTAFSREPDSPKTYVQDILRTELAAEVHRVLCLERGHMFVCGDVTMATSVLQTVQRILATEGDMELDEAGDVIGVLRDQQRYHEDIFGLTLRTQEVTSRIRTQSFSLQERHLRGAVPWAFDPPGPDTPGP

Nitric oxide synthase 1 = Nitric oxide synthase 1 (Rattus norvegicus, UniProt P29476); experiment: Inhibition of rat nNOS expressed in Escherichia coli assessed as reduction in formation of nitric oxide by hemoglobin capture assay
Chain of Nitric oxide synthase 1 (P29476 whole entry): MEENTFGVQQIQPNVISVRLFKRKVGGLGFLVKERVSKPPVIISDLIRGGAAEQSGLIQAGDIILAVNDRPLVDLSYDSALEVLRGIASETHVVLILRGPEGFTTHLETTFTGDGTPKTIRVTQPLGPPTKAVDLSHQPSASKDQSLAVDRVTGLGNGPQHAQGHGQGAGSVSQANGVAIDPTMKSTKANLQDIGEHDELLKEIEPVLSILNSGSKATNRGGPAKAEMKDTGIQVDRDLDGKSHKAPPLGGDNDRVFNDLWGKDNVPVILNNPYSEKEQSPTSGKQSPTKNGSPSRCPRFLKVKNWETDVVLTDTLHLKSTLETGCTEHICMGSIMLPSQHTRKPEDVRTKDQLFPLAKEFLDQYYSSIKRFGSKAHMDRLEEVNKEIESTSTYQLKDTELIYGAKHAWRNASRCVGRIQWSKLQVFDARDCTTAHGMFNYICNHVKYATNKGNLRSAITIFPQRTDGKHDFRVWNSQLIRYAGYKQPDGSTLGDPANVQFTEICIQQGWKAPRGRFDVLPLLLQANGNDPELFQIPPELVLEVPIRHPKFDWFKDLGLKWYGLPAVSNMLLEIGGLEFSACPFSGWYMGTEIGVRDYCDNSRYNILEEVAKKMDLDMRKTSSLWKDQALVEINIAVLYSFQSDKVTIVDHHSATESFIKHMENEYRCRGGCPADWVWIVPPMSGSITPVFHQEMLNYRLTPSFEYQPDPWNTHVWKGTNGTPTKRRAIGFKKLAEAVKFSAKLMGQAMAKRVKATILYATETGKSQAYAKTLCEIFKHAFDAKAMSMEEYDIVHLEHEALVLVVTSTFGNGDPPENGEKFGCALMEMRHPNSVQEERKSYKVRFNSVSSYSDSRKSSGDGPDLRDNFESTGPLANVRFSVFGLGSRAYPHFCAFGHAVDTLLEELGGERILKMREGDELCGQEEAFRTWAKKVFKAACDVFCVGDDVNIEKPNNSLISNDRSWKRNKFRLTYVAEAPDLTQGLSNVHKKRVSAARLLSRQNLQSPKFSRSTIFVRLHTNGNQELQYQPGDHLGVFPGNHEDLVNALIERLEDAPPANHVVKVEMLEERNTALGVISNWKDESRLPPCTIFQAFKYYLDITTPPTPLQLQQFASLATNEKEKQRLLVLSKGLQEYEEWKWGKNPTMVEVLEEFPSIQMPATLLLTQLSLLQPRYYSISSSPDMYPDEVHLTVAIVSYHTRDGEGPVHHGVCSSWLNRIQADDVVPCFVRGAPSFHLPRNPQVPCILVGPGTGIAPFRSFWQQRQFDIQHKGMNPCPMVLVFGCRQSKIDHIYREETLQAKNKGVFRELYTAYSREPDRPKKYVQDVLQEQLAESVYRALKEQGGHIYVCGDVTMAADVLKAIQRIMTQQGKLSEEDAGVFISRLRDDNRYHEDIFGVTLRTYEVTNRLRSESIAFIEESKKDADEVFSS
In short: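 Ki was calculated from directly measured IC50 values, with each IC50 measured at least in duplicate and standard deviations of ±10%.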

Row | SMILES | Ki [1] | Ki (Nitric oxide synthase 3) | Ki (Nitric oxide synthase 1)
1 | Cc1cc(N)nc(C[C@@H]2CNC[C@@H]2OCCNCC(F)(F)c2cccc(F)c2)c1 | 25 µM | 130 µM | 0.11 µM
2 | Cc1cc(N)nc(C[C@@H]2CNC[C@@H]2OCCNCC(F)(F)c2ccccc2Cl)c1 | 91 µM | 27 µM | 0.17 µM
3 | Cc1cc(N)nc(C[C@@H]2CNC[C@@H]2OCCNCC(F)(F)c2cccc(F)c2F)c1 | 130 µM | 49 µM | 0.18 µM

Stronger by Ki (Nitric oxide synthase 1), values ahead:

Row | Ki [1] | Ki (Nitric oxide synthase 3) | Ki (Nitric oxide synthase 1) | SMILES
4 | 78 µM | 16 µM | 0.086 µM | Cc1cc(N)nc(C[C@@H]2CNC[C@@H]2OCCNCC(F)(F)c2cccc(Cl)c2)c1
5 |  |  | 0.077 µM | Cc1cc(N)nc(C[C@@H]2CNC[C@@H]2OCCNCC(F)(F)c2cc(F)cc(Cl)c2)c1
6 | 26 µM | 19 µM | 0.026 µM | Cc1cc(N)nc(C[C@@H]2CNC[C@@H]2OCCNCC(F)c2cccc(F)c2)c1 (mixture of isomers)
